Test results published in article PMC2673089 (Journal of pharmaceutical sciences, 2008).

Key:
MDCK-MDR1 monolayers = test: Bidirectional transport and verapamil inhibition across MDCK-MDR1 monolayers; type: in vitro ADME
human CYP2C19 = human CYP2C19 (Homo sapiens, UniProt P33261); test: Metabolism by recombinant human CYP2C19 Supersomes; type: in vitro ADME
DAT = settings: read-out: DAT Ki; mean ± SEM; cited from earlier work
human CYP2D6 = human CYP2D6 (Homo sapiens, UniProt P10635); test: Metabolism by recombinant human CYP2D6 Supersomes; type: in vitro ADME
Chain of human CYP2D6 (P10635 whole entry): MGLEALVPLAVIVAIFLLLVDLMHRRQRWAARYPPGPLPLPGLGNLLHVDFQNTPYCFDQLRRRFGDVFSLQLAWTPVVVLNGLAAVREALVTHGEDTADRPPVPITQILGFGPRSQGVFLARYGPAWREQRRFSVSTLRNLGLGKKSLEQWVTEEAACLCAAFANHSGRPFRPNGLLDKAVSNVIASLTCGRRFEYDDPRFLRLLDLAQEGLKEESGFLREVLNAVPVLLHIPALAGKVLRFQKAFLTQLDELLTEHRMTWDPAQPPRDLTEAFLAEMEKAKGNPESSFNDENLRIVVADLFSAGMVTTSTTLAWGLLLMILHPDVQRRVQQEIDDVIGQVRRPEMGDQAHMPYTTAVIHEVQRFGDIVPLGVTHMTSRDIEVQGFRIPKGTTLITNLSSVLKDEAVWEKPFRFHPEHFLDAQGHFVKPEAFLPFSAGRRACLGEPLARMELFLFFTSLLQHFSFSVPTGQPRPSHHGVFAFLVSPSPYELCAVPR

[1] = Pharmacokinetics and brain uptake after i.v. dosing; type: in vivo, male Sprague–Dawley rats; settings: for AUC0–1440 min (plasma): noncompartmental analysis
[2] = tested on: pooled male Sprague–Dawley rat liver microsomes; test: Metabolism in pooled male rat liver microsomes; type: in vitro ADME
[3] = tested on: extracellular levels of DA in the nucleus accumbens (NAc); test: Intracerebral microdialysis of NAc dopamine; type: in vivo, Sprague–Dawley rats; settings: for maximal increase of DA: NAc dialysate; for time DA levels remained significantly elevated above basal: post hoc p < 0.05
Procedure, shortened: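 CMA/12 probe (2 mm) was perfused with aCSF at 1 μL/min. Dialysate was collected over 10-min periods to 360 min. DA by HPLC-ECD, as % of mean of four basal samples. Repeated-measures ANOVA, Dunnett vs time zero.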

[4] = MDCK-MDR1, 0.1 mM, absence of verapamil, mean ± SD (n = 3)
[5] = population PK estimate (% CV), i.v. 5 and 10 mg/kg combined, n = 54 rats

Chain of human CYP2C19 (P33261 whole entry): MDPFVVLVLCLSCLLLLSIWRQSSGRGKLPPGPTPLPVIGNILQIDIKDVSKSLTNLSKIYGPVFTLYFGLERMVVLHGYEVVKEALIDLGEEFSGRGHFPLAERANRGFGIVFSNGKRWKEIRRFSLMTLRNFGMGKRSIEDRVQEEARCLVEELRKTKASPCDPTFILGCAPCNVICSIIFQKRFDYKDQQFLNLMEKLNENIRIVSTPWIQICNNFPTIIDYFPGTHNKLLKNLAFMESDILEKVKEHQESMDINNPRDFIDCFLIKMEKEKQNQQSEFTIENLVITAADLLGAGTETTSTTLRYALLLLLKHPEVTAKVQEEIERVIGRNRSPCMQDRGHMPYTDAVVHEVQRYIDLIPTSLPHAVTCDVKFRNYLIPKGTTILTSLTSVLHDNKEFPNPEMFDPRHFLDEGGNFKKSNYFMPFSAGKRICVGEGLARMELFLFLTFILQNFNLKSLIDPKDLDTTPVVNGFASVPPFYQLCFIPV

CC(C)[C@@H](N)CN1C2CCC1CC(OC(c1ccc(F)cc1)c1ccc(F)cc1)C2 (stereo partly drawn) [GA2-50, N-((R)-2″-amino-3″-methyl-n-butyl)-3α-[(bis-4′-fluorophenyl)methoxy]tropane]
Permeability relative to JHW 025 (MDCK-MDR1 monolayers; MDCK-MDR1): around 6.8 fold
Efflux Ratio (MDCK-MDR1 monolayers; MDCK-MDR1, 0.1 mM, Papp(B-A)/Papp(A-B)): 3.4
Papp A-B (MDCK-MDR1 monolayers; [4]): 34.01 ± 2.78 × 10^−6 cm/s
Papp B-A (MDCK-MDR1 monolayers; [4]): 116.97 ± 5.23 × 10^−6 cm/s
Enhancement ratio of A-B transport by verapamil (MDCK-MDR1 monolayers; MDCK-MDR1, verapamil 200 μM): 2.3
P-gp substrate status (MDCK-MDR1 monolayers; polarized transport across MDCK-MDR1 and Caco-2, verapamil-sensitive): substrate for the efflux transporter P-gp
Intrinsic Clearance (human CYP2C19; Human CYP 2C19 50 pmol/mL, 4 μM): 0.10 ± 0.01 (c) microliters per minute per picomole of P450
Substrate disappearance after 60 min incubation vs control (human CYP2C19; human CYP2C19, 10 μM, 50 pmol/mL P450, p < 0.05): statistically significant disappearance
Ki (DAT): 56.4 ± 9.6 nM
Intrinsic Clearance (human CYP2D6; Human CYP 2D6 50 pmol/mL, 4 μM): 0.15 ± 0.02 (b) microliters per minute per picomole of P450
Substrate disappearance after 60 min incubation vs control (human CYP2D6; human CYP2D6, 10 μM, 50 pmol/mL P450, p < 0.05): statistically significant disappearance
brain-to-plasma partition coefficient (Ri) ([1]; 5 mg/kg i.v., AUC0–1440 min brain/plasma): 10.1
AUC0–1440 min (plasma) ([1]; 5 mg/kg i.v.): 141.8 µg·min/mL
maximal total brain concentration ([1]; 10 mg/kg i.v.): approximately 5 μg/g
brain-to-plasma partition coefficient (Ri) ([1]; 10 mg/kg i.v., AUC0–1440 min brain/plasma): 9.6
AUC0–1440 min (plasma) ([1]; 10 mg/kg i.v.): 258.0 µg·min/mL
Vss ([1]; Table 4, secondary parameter from NONMEM empirical Bayes estimates, i.v., rats): 622 mL/min/kg
signs of toxicity ([1]; i.v. 5 or 10 mg/kg): did not show any signs of toxicity
brain-to-plasma partition coefficient (Ri) ([1]; overall, dose not specified): ~ 10
CL [1, 5]: 1.34 (9.3) L/h/kg
Q [1, 5]: 7.8 (19.9) L/h/kg
Vc [1, 5]: 8.09 (13.6) L/kg
Vp [1, 5]: 27.9 (10.5) L/kg
t1/2 (elimination half-life) ([1]; secondary parameter from NONMEM empirical Bayes estimates, i.v., rats): 19.2 h
Intrinsic Clearance ([2]; Pooled male RLM 0.8 mg/mL, 4 μM, mean ± SD n = 3): 5.96 ± 0.56 microliters per minute per milligram of protein
Intrinsic clearance in pooled male RLM relative to HLM ([2]; higher in rat than in human liver microsomes): 1.9 fold
Intrinsic clearance, fold lower than 4′,4″-diCl BZT ([2]; pooled male rat liver microsomes, comparator values ref 26): 3.6 fold
maximal DA elevation relative to basal ([3]; 5 mg/kg i.v.): 1.6 fold
time of maximal DA increase postdose ([3]; 5 mg/kg i.v.): 20 min
maximal increase of DA ([3]; 5 mg/kg i.v.): 159 % of the basal values
time DA levels remained significantly elevated above basal ([3]; 5 mg/kg i.v.): up to 1 h
maximal DA elevation relative to basal ([3]; 10 mg/kg i.v.): 2.7 fold
time of maximal DA increase postdose ([3]; 10 mg/kg i.v.): 30 min
maximal increase of DA ([3]; 10 mg/kg i.v.): 274 % of the basal values
time DA levels remained significantly elevated above basal ([3]; 10 mg/kg i.v., whole 6 h experiment): ≥ 6 h
effect on cocaine-induced DA elevation ([3]; GA2-50 + cocaine, 5 mg/kg of each i.v., simultaneous administration): did not have significant effect on the DA elevation induced by cocaine
